Bioassay records: PubChem BioAssay, Broad Institute
An excerpt weighted towards active compounds, which were near 2.6% of everything screened.
Vif imaging – inhibitors of HIV Vif; inhibition, % at 7.49 µM; HEK293T cells, Vif self-association by quenched fluorescence, imaging, 24 h; 0.35% of 340,000 active; AID 602346; in the data active means inhibition above about 50%, passing the limit was not always enough; inconclusive means no clear call, values can overlap the other calls; inactive means below about 31%
HIV Env fusion – HIV envelope-mediated fusion inhibition | HeLa-JRFL Env/CEM21 cell fusion, luciferase | inhibition, % at 12.3 µM | 1.1% of 360,000 active | AID 651610;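 active means mean replicate inhibition score of at least 50 and every replicate individually at or above 50; inconclusive means only one of the two criteria met; inactive means mean below 50 and not all replicates reaching 50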
Ecoli rRNA inh – selective bacterial rRNA inhibition in E. coli; E. coli WT GFP vs humanized-ribosome RFP mutants, fluorescence, 24 h; stronger effect = lower value; DMSO median 0, no signal -100; AID 720706; 1.6% of 350,000 active; GFP signal change (wild-type ribosome), % (test concentration not listed);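 active means significant combined selectivity score with lowered wild-type GFP, culture density cut under 30%, mutant RFP and density less affected; inactive means any of these conditions unmet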
FN deposit inh – fibronectin deposition inhibition; 0.086% of 350,000 active; AH1F fibroblasts, Alexa488-fibronectin deposition fluorescence, overnight; inhibition, % at 12.6 µM;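 active means mean inhibition across replicates of 30% or more, regardless of how many single replicates reach that level; inconclusive means mean under 30% yet at least half of replicates reach 30%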
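Assay system: AH1F fibroblasts assembling fluorescent fibronectin matrix; Amount: 10000 AH1F cells per well; Buffer or medium: DMEM, 2% serum; Probe or stimulus: Alexa488-fibronectin, 24 nM final in well; Doses: single compound dose, delivered by pin transfer; Incubation: 1 h adhesion, overnight exposure; Measured by: fluorescence 485/525 nm; Read-out: fibronectin deposition inhibition.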
S100A4 inh HTS – blocks human S100A4 binding to myosin IIA peptide | S100A4/TAMRA-MyoIIA peptide fluorescence polarization | inhibition, % at 10.7 µM | 0.14% of 360,000 active | AID 652163;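 active means mean inhibition of at least 70% across replicates, with every replicate also reaching that level; inconclusive means mean inhibition reaches 70% but some replicates fall short; inactive means mean inhibition below 70%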
Target sequence (P26447 whole entry, looked up): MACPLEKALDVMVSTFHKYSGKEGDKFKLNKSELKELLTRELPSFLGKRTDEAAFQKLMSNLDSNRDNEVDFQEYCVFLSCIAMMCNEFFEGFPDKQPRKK
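Test system – S100A4 monomer (human) · Compound – single-point compound testing · Schedule – 5 min incubation before reading · Probe or stimulus – TAMRA-labelled myosin IIA heavy-chain peptide probe, 5 nM · Benchmarks – neutral control DMSO, positive control TFP · Medium – Calcium-containing HEPES buffer, pH 7.2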
miR122 inh – blocks miR-122 activity in Huh7 sensor cells; 0.3% of 340,000 active; Huh7 miR-122 Renilla luciferase sensor, 48 h; neutral wells = 0, positive control = 100; activation (reporter increase), % at 12.5 µM;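 active means mean replicate activation score at least 90 and every replicate individually at or above 90; inconclusive means only one of the two criteria met; inactive means neither criterion met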;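 further: higher luciferase means less miR-122 activity so hits act as miR-122 inhibitors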
miR-27b select – miR-27b effect in Huh7 as miR-122 inhibitor selectivity check | 35 tested, under 10 active | shares compounds with miR122 inh | relative miR-27b level (unnormalised ratio), ratio at 35 µM | Huh7 miR-27b levels, qRT-PCR, 48 h | AID 687039;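 active means compounds lowering miR-27b whose fitted half-maximal dose is at most twice their top tested dose; inconclusive means flat curve with moderate drop, or poor fit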
AID977621 – growth inhibition of wild-type GFP E. coli, dose response, H69 mutant RFP, cherry-pick; shares compounds with Ecoli rRNA inh; E. coli wild-type GFP strain growth, fluorescence, 24 h; activity change, negative = inhibition at 50 µM; 1,900 tested, under 10 active; AID 977621;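 active means Wild-type ribosome reporter drop at least double the humanized mutant ribosome reporter drop, growth loss under a set limit; inconclusive means no clear call, values can overlap the other calls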;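 further: wild-type GFP and H69 mutant RFP strains grown together 50/50 in each well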
AID977628 – E. coli growth inhibition, wild-type GFP versus h24 humanized RFP strain, dose response, h24 mutant RFP vs wild-type GFP, cherry-pick; shares compounds with Ecoli rRNA inh; E. coli WT GFP strain growth, fluorescence, 24 h; activity change, negative = inhibition at 50 µM; 1,900 tested, under 10 active;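 active means compound lowering the normal-ribosome reporter at least twice as much as the humanized-ribosome reporter, growth loss under a set limit; inconclusive means no clear call, values can overlap the other calls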;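 further: wild-type GFP and h24 humanized RFP strains co-cultured 1 to 1 per well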
Each line names hits and unclear results; the compound was inactive in the other large screens (follow-up assays come after a bar, where shown).

CCN(CC)C(=O)CN(c1cc2c(cc1OC)oc1ccccc12)S(=O)(=O)c1ccccc1	miR122 inh 100 (no result: HIV Env fusion, Ecoli rRNA inh, FN deposit inh, S100A4 inh HTS) | miR-27b select inactive
Nc1ccc(C(=O)OCCCc2nc3cc4ccccc4cc3[nH]2)cc1	Ecoli rRNA inh -17.1 | AID977621 inactive | AID977628 inactive
CC(C)(C)N1C(=O)[C@H]2[C@@H](c3ccc(Br)cc3)N3C(=O)N(c4cccc(F)c4)C(=O)[C@@]3(Cc3ccccc3)[C@H]2C1=O	HIV Env fusion inconclusive (no result: Vif imaging, miR122 inh)
CC(=O)N(CCC1(c2ccc(C)cc2)CCOC(C(C)C)C1)Cc1ccco1 (stereo not given)	Ecoli rRNA inh -20 | AID977621 inactive
COc1cccc(NC(=O)CSc2nc3c(sc4ccccc43)c(=O)n2CCN(C)C)c1	Ecoli rRNA inh -21.6 (no result: FN deposit inh, miR122 inh) | AID977621 inconclusive | AID977628 inactive
O=C(O)C1(Nc2ccc([N+](=O)[O-])cc2[N+](=O)[O-])CCCC1	Ecoli rRNA inh -16.1 (no result: miR122 inh) | AID977621 inactive | AID977628 inactive
C[C@@H]1CN([C@@H](C)CO)C(=O)c2cc(NC(=O)NC3CCCCC3)ccc2O[C@@H](C)CCCCO[C@H]1CN(C)C(=O)Nc1cccc2ccccc12	none (no result: Vif imaging)
Cc1ccccc1CSc1nnc(-c2ccccn2)n1C	Ecoli rRNA inh -20.9 | AID977621 inactive | AID977628 inconclusive
CO[C@H]1CN(C)C(=O)c2ccc(NS(=O)(=O)c3ccc(F)cc3)cc2OC[C@H](C)NC[C@@H]1C	none (no result: Vif imaging, miR122 inh)
COc1ccc(CNCCNC(=O)c2nonc2N)cc1OC	none (no result: FN deposit inh)
CNC[C@@H]1OCCCC[C@H](C)Oc2ccc(NC(=O)c3ccncc3)cc2C(=O)N([C@H](C)CO)C[C@@H]1C	none (no result: Vif imaging, FN deposit inh)
Fc1ccc(C2C3=C(Nc4ncnn42)c2ccccc2OC3c2ccncc2)cc1 (stereo not given)	none (no result: Ecoli rRNA inh, S100A4 inh HTS)
Cc1ccc(C(=O)C2Oc3ccccc3C3CC(c4ccc(C)cc4)=NN23)cc1 (stereo not given)	Ecoli rRNA inh -17, miR122 inh 152 | miR-27b select inactive | AID977621 inactive | AID977628 inactive
COc1ccc(C(=O)c2sc3nc(-c4ccccc4)ccc3c2N)cc1OC	none (no result: Ecoli rRNA inh, S100A4 inh HTS)
CC1CC(C)C[N+](=C2C=C(N3CCCC3)CC(C)(C)C2)C1 (stereo not given)	none (no result: miR122 inh)
COc1ccc(S(=O)(=O)Nc2ccc(S(=O)(=O)Nc3ccc(F)cc3)cc2)cc1C	miR122 inh inconclusive (no result: HIV Env fusion, Ecoli rRNA inh, FN deposit inh, S100A4 inh HTS)
COc1ccc(CCNS(=O)(=O)c2ccc3c(c2)NC(=O)C(C)S3)cc1OC (stereo not given)	none
S=C(Nc1ccc(Cl)cc1Cl)NC1CCCCC1	miR122 inh 133 (no result: HIV Env fusion, Ecoli rRNA inh, FN deposit inh, S100A4 inh HTS) | miR-27b select inactive
C[C@H](CO)N1C[C@H](C)[C@H](CN(C)Cc2ccc(C(=O)Nc3ccccc3N)cc2)Oc2ccc(NS(=O)(=O)c3ccc(Cl)cc3)cc2C1=O	none (no result: Vif imaging, HIV Env fusion, FN deposit inh)
COc1ccc(S(=O)(=O)NCCN2CCOCC2)c2ccccc12	miR122 inh inconclusive (no result: HIV Env fusion, Ecoli rRNA inh, FN deposit inh, S100A4 inh HTS) | miR-27b select inactive
COc1ccc(-c2ccc3c(c2)[C@@H]2[C@@H](CCN2C(=O)Nc2ccc(F)cc2)[C@H](CO)N3C)cc1	none (no result: Vif imaging, HIV Env fusion, miR122 inh)
COc1cccc2c1Oc1cc([N+](=O)[O-])cc(N(C)C(C)=O)c1C=C2	Ecoli rRNA inh -17 | AID977628 inconclusive
O=C(Cc1coc2ccc3ccccc3c12)NCc1ccccc1	Ecoli rRNA inh -26.4 (no result: HIV Env fusion, FN deposit inh) | AID977621 inactive
Cc1ccccc1NS(=O)(=O)c1cc(C(=O)NCCC2=CCCCC2)ccc1C	Ecoli rRNA inh -17 (no result: HIV Env fusion, FN deposit inh) | AID977621 inactive | AID977628 inconclusive
COc1ccc(-n2nc3cc(N)c(Br)cc3n2)cc1	Ecoli rRNA inh -27 | AID977621 inactive | AID977628 inactive
CC(C)Sc1sc(C(=O)O)c(-c2ccc(Cl)cc2)c1C#N	Ecoli rRNA inh -43 (no result: miR122 inh) | AID977621 inactive
Cc1ccc(C)c(S(=O)(=O)Nc2ccc(-n3cnnn3)cc2)c1	miR122 inh 183 (no result: HIV Env fusion, Ecoli rRNA inh, FN deposit inh, S100A4 inh HTS) | miR-27b select inactive
CN(CCCC(=O)Nc1ccccc1F)S(=O)(=O)c1ccc(F)cc1	none
Cc1nn(-c2ccccc2)c2nc(N)c(C#N)c(-c3ccc(O)c(O)c3)c12	none
Cc1ccc(CNS(=O)(=O)c2ccc3c(c2)NC(=O)CS3)cc1	Ecoli rRNA inh -19.9 | AID977621 inconclusive
CCOC(=O)C1(Cc2ccccc2)CCCN(CCO)C1 (stereo not given)	none
Cc1cc(S(=O)(=O)NC2CCCCC2)c(C)s1	miR122 inh 260 | miR-27b select inactive
Cn1ccc2cc(-c3ccc4ncnc(NCc5cccs5)c4c3)ccc21	Ecoli rRNA inh -24 | AID977621 inconclusive | AID977628 inactive
COc1cc2oc3ccccc3c2cc1N(CC(=O)N1CCCCC1)S(=O)(=O)c1ccc(C)cc1	none (no result: HIV Env fusion, Ecoli rRNA inh, FN deposit inh, S100A4 inh HTS)
C[C@H](CCC(=O)O)[C@H]1CC[C@H]2[C@@H]3CC[C@@H]4C[C@H](O)CC[C@]4(C)[C@H]3CC[C@]12C	none (no result: HIV Env fusion, Ecoli rRNA inh, FN deposit inh)
CCOP(=O)(c1ccc(N(C)C)cc1)C(O)c1c(Cl)cccc1Cl (stereo not given)	none (no result: Ecoli rRNA inh, S100A4 inh HTS)
Cc1cccc(NC(=O)c2sc3nc(-c4ccccc4)cn3c2C)n1	Ecoli rRNA inh -18 (no result: HIV Env fusion, FN deposit inh) | AID977621 inactive
COC(=O)c1cc(S(=O)(=O)Nc2cc(OC)cc(OC)c2)cn1C	miR122 inh 153 (no result: Vif imaging) | miR-27b select inactive
C/C(=N\NC(=O)CCc1ccccc1)C1C(=O)c2ccccc2C1=O	none
Cc1cc(C)c(S(=O)(=O)NC(C)C)c(C)c1-n1cnnn1	miR122 inh 91 | miR-27b select inactive
CC(=O)N1CCN(c2nc(-c3cccs3)nc3ccccc23)CC1	Ecoli rRNA inh -24 (no result: miR122 inh) | AID977621 inactive
O=[N+]([O-])c1cccc(COc2ccc(CN3CCOCC3)cc2)c1	Ecoli rRNA inh -17 | AID977621 inactive | AID977628 inactive
C[C@@H]1CCCCO[C@@H](CN(C)Cc2ccncc2)[C@H](C)CN([C@H](C)CO)C(=O)c2cc(NS(=O)(=O)c3cccs3)ccc2O1	none (no result: Vif imaging, FN deposit inh)
O=C(CSc1nnc(-c2ccccc2)c(-c2ccccc2)n1)NCc1ccco1	none (no result: Ecoli rRNA inh, S100A4 inh HTS)
CCc1cc2c(=O)n(Cc3ccccc3)c(SC3CCOC3=O)nc2s1 (stereo not given)	Ecoli rRNA inh -24 (no result: miR122 inh) | AID977621 inactive
